According to ChEMBL document CHEMBL1124992, “(Pyrimidinyloxy)acetic acids and pyrimidineacetic acids as a novel class of aldose reductase inhibitors” (J Med Chem, 1990):

Assays:
[1] = biological target: Aldo-keto reductase family 1 member B1 (Bos taurus) (UniProt P16116); test: In vitro inhibition of aldose reductase from the partially purified bovine lens at 10e-5 M concentration
Procedure, shortened: (§1)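 Bovine lens aldose reductase, partially purified, assayed spectrophotometrically following Hayman and Kinoshita. Each compound was tested at three concentrations, routinely in duplicate.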

[2] = biological target: Aldo-keto reductase family 1 member B1 (Bos taurus) (UniProt P16116); test: In vitro inhibition of aldose reductase from the partially purified bovine lens at 10e-7 M concentration; procedure, shortened: as §1
[3] = biological target: Aldo-keto reductase family 1 member B1 (Bos taurus) (UniProt P16116); test: In vitro inhibition of aldose reductase from the partially purified bovine lens at 10e-6 M concentration; procedure, shortened: as §1
Rattus norvegicus [4] = test: In vivo inhibition of polyol accumulation in galactosemic rat nerve at dose 112 mg/kg administered perorally; format: functional; conditions: route oral
Procedure, shortened: (§2)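 Rats received a diet of 20% galactose for 4 days, with compound mixed into the diet. Galactitol was measured in trichloroacetic acid extracts of lens, sciatic nerve and diaphragm by a modified Kraml–Cosyns method. Values are % reduction versus galactosemic controls, compared by Dunnett's multiple comparison.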

Rattus norvegicus [5] = test: In vivo inhibition of polyol accumulation in galactosemic rat diaphragm at dose 112 mg/kg administered perorally; format: functional; conditions: route oral; procedure, shortened: as §2
Rattus norvegicus [6] = test: In vivo inhibition of polyol accumulation in galactosemic rat diaphragm at dose 97 mg/kg administered perorally; format: functional; conditions: route oral; procedure, shortened: as §2
Rattus norvegicus [7] = test: In vivo inhibition of polyol accumulation in galactosemic rat nerve at dose 97 mg/kg administered perorally; format: functional; conditions: route oral; procedure, shortened: as §2
Rattus norvegicus [8] = test: In vivo inhibition of polyol accumulation in galactosemic rat diaphragm at dose 102 mg/kg administered perorally; format: functional; conditions: route oral; procedure, shortened: as §2
Rattus norvegicus [9] = test: In vivo inhibition of polyol accumulation in galactosemic rat nerve at dose 151 mg/kg administered perorally; format: functional; conditions: route oral; procedure, shortened: as §2
Rattus norvegicus [10] = test: In vivo inhibition of polyol accumulation in galactosemic rat diaphragm at dose 90 mg/kg administered perorally; format: functional; conditions: route oral; procedure, shortened: as §2
Rattus norvegicus [11] = test: In vivo inhibition of polyol accumulation in galactosemic rat nerve at dose 90 mg/kg administered perorally; format: functional; conditions: route oral; procedure, shortened: as §2
Rattus norvegicus [12] = test: In vivo inhibition of polyol accumulation in galactosemic rat diaphragm at dose 82 mg/kg administered perorally; format: functional; conditions: route oral; procedure, shortened: as §2
Rattus norvegicus [13] = test: In vivo inhibition of polyol accumulation in galactosemic rat nerve at dose 82 mg/kg administered perorally; format: functional; conditions: route oral; procedure, shortened: as §2
Rattus norvegicus [14] = test: In vivo inhibition of polyol accumulation in galactosemic rat diaphragm at dose 83 mg/kg administered perorally; format: functional; conditions: route oral; procedure, shortened: as §2
Rattus norvegicus [15] = test: In vivo inhibition of polyol accumulation in galactosemic rat nerve at dose 83 mg/kg administered perorally; format: functional; conditions: route oral; procedure, shortened: as §2
Rattus norvegicus [16] = test: In vivo inhibition of polyol accumulation in galactosemic rat nerve at dose 93 mg/kg administered perorally; format: functional; conditions: route oral; procedure, shortened: as §2
Rattus norvegicus [17] = test: In vivo inhibition of polyol accumulation in galactosemic rat lens at dose 93 mg/kg administered perorally; format: functional, Lens of camera-type eye; conditions: route oral; procedure, shortened: as §2
Rattus norvegicus [18] = test: In vivo inhibition of polyol accumulation in galactosemic rat diaphragm at dose 96 mg/kg administered perorally; format: functional; conditions: route oral; procedure, shortened: as §2
Rattus norvegicus [19] = test: In vivo inhibition of polyol accumulation in galactosemic rat nerve at dose 78 mg/kg administered perorally; format: functional; conditions: route oral; procedure, shortened: as §2
Rattus norvegicus [20] = test: In vivo inhibition of polyol accumulation in galactosemic rats lens; format: functional; conditions: Lens of camera-type eye, read-out: ID50 (the source's name)
Rattus norvegicus [21] = test: In vivo inhibition of polyol accumulation in galactosemic rats nerve; format: functional; conditions: read-out: ID50 (the source's name)
Rattus norvegicus [22] = test: In vivo inhibition of polyol accumulation in galactosemic rat diaphragm at dose 6 mg/kg administered perorally; format: functional; conditions: route oral; procedure, shortened: as §2
Rattus norvegicus [23] = test: In vivo inhibition of polyol accumulation in galactosemic rat nerve at dose 6 mg/kg administered perorally; format: functional; conditions: route oral; procedure, shortened: as §2
Rattus norvegicus [24] = test: In vivo inhibition of polyol accumulation in galactosemic rats diaphragm; format: functional; conditions: read-out: ID50 (the source's name)
Rattus norvegicus [25] = test: In vivo inhibition of polyol accumulation in galactosemic rat diaphragm at dose 105 mg/kg administered perorally; format: functional; conditions: route oral; procedure, shortened: as §2
Rattus norvegicus [26] = test: In vivo inhibition of polyol accumulation in galactosemic rat nerve at dose 105 mg/kg administered perorally; format: functional; conditions: route oral; procedure, shortened: as §2
Rattus norvegicus [27] = test: In vivo inhibition of polyol accumulation in galactosemic rat diaphragm at dose 135 mg/kg administered perorally; format: functional; conditions: route oral; procedure, shortened: as §2
Rattus norvegicus [28] = test: In vivo inhibition of polyol accumulation in galactosemic rat diaphragm at dose 99 mg/kg administered perorally; format: functional; conditions: route oral; procedure, shortened: as §2
Rattus norvegicus [29] = test: In vivo inhibition of polyol accumulation in galactosemic rat nerve at dose 99 mg/kg administered perorally; format: functional; conditions: route oral; procedure, shortened: as §2

Compound	inhibition [1]	inhibition [2]	inhibition [3]	further results
Cc1nc(-c2cccc3ccccc23)nc(OCC(=O)O)c1C#N	93%	46%	85%	–
COC(=O)c1c(OCC(=O)O)nc(C(C)(C)C)nc1SC	13%	–	2%	–
CSc1nc(C)nc(OCC(=O)O)c1C#N	90%	55%	84%	–
Cc1nc(N2CCN(Cc3ccccc3)CC2)c(C#N)c(=O)n1CC(=O)O	92%	64%	89%	–
CCCCCCSc1nc(C(C)(C)C)nc(OCC(=O)O)c1C#N	–	–	–	Reduction (Rattus norvegicus [4]): 43%; Reduction (Rattus norvegicus [5]): 60%
CC(C)(C)c1nc(OCC(=O)O)c(C#N)c(SCc2ccccc2)n1	86%	82%	85%	Reduction (Rattus norvegicus [6]): 67%; Reduction (Rattus norvegicus [7]): 46%
CC(C)c1nc(SCc2ccccc2)c(C#N)c(=O)n1CC(=O)O	96%	94%	98%	Reduction (Rattus norvegicus [8]): 38%
Cc1nc(NCC2CCCCC2)c(C#N)c(=O)n1CC(=O)O	93%	72%	91%	–
N#Cc1c(-c2ccccc2)nc(-c2cccc3c(Br)cccc23)n(CC(=O)O)c1=O	82%	22%	71%	–
Cc1nc(NCc2cccnc2)cc(=O)n1CC(=O)O	53%	–	18%	–
CSc1nc(C(C)C)n(CC(=O)O)c(=O)c1C#N	96%	94%	96%	–
CSc1nc(CC(C)(C)C)nc(OCC(=O)O)c1C#N	95%	85%	96%	–
Cc1nc(NCc2cccnc2)c(C#N)c(=O)n1CC(=O)O	88%	30%	90%	–
CSc1nc(C)n(CC(=O)O)c(=O)c1C#N	86%	74%	84%	–
CSc1nc(C2CCCCC2)n(CC(=O)O)c(=O)c1S(=O)(=O)c1ccccc1	3%	–	0%	–
N#Cc1c(OCC(=O)O)nc(-c2cccc3ccccc23)nc1-c1ccccc1	79%	53%	76%	–
Cc1nc(NCc2ccccc2)c(C#N)c(=O)n1CC(=O)O	96%	76%	90%	–

Compound	inhibition [1]	inhibition [2]	inhibition [3]	further results
CSc1nc(C(C)(C)C)nc(OCC(=O)O)c1C(N)=O	81%	10%	42%	–
N#Cc1c(Cc2cccc3ccccc23)nc(-c2cccc3c(Br)cccc23)n(CC(=O)O)c1=O	93%	46%	85%	Reduction (Rattus norvegicus [9]): 30%
CSc1nc(C2CCCCC2)n(CC(=O)O)c(=O)c1C#N	98%	89%	–	Reduction (Rattus norvegicus [10]): 42%; Reduction (Rattus norvegicus [11]): 47%
Cc1nc(-c2ccccc2)nc(OCC(=O)O)c1C#N	92%	79%	88%	–
Cc1nc(N2CCC(Cc3ccccc3)CC2)c(C#N)c(=O)n1CC(=O)O	90%	81%	88%	–
CC(C)Sc1nc(C(C)(C)C)nc(OCC(=O)O)c1C#N	92%	89%	91%	Reduction (Rattus norvegicus [12]): 19%; Reduction (Rattus norvegicus [13]): 37%
CSc1nc(C(C)(C)C)nc(OCC(=O)O)c1C#N	89%	82%	88%	Reduction (Rattus norvegicus [14]): 32%; Reduction (Rattus norvegicus [15]): 35%
N#Cc1c(SCc2ccc(Br)cc2F)nc(C2CCCCC2)n(CC(=O)O)c1=O	96%	92%	–	Reduction (Rattus norvegicus [16]): 50%; Reduction (Rattus norvegicus [17]): 15%
CSc1nc(-c2ccccc2)nc(OCC(=O)O)c1C#N	92%	75%	87%	Reduction (Rattus norvegicus [18]): 55%
CSc1nc(C(C)C)nc(OCC(=O)O)c1C#N	98%	88%	97%	Reduction (Rattus norvegicus [19]): 37%
COc1ccc2c(C(=S)N(C)CC(=O)O)cccc2c1C(F)(F)F [TOLRESTAT]	–	–	–	ED50 (Rattus norvegicus [20]): 178 mg/kg; ED50 (Rattus norvegicus [21]): 8 mg/kg; Reduction (Rattus norvegicus [22]): 90%; Reduction (Rattus norvegicus [23]): 53%; ED50 (Rattus norvegicus [24]): 1.5 mg/kg
CC(C)Sc1nc(C(C)C)n(CC(=O)O)c(=O)c1C#N	96%	91%	97%	–
CC(C)(C)c1nc(OCC(=O)O)c(C#N)c(SCC2CCCCC2)n1	97%	88%	96%	Reduction (Rattus norvegicus [25]): 60%; Reduction (Rattus norvegicus [26]): 70%
CC(C)(C)c1nc(OCC(=O)O)c(C#N)c(SCc2ccc(Br)cc2)n1	95%	95%	95%	Reduction (Rattus norvegicus [27]): 58%
N#Cc1c(-c2ccccc2)nc(-c2cccc3ccccc23)n(CC(=O)O)c1=O	84%	29%	68%	–
COC(=O)c1c(SC)nc(C2CCCCC2)n(CC(=O)O)c1=O	5%	–	1%	–
CC(C)(C)c1nc(OCC(=O)O)c(C#N)c(SCc2ccc(Br)cc2F)n1	98%	93%	93%	Reduction (Rattus norvegicus [28]): 47%; Reduction (Rattus norvegicus [29]): 28%
